Our source for the selectivity ratio, CC50 and IC50 values is ChEMBL document CHEMBL1641452, “Synthesis and in vitro anti-hepatitis B virus activity of six-membered azanucleoside analogues” (Bioorg Med Chem, 2011).

The structures appear in SMILES notation. Converted amounts (≈) assume the structure as drawn.

Series [1] in a line: Selectivity index, ratio of TC50 for human HepG2(2.2.15) cells to IC50 for Hepatitis B virus. The settings on record: read-out: Selectivity Index. The class given is toxicity.
The nature of series [2]: Cytotoxicity against human HepG2(2.2.15) cells. The format is cell-based. Conditions: read-out: TC50 (the source's name).
In series [3] the test system is Hepatitis B virus. Description: Antiviral activity against Hepatitis B virus infected in human HepG2.2.15 cells assessed as inhibition of viral DNA replication by semi-quantitative EIA. The class given is functional, organism-based. Conditions: HepG2 2.2.15. The essentials: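 HepG2 2.2.15 cells, derived from hepatoblastoma HepG2 and stably transfected with HBV, were seeded in flat-bottomed tissue culture wells. They received eight consecutive daily doses of compound in RPMI1640 with 2% fetal bovine serum, with lamivudine as the positive control. HBV nucleic acids and proteins were analysed at the end of treatment (day 8).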

Take `CC(C)(C)OC(=O)N1C[C@@H](O)C(O)C(O)C1n1cnc2c(N)ncnc21` (single isomer, unassigned): the selectivity ratio in series [1] was 3.2. The CC50 in series [2] was 1000 µg/mL (≈ 2730 µM). Besides, the IC50 in series [3] amounted to 316 µg/mL (≈ 862 µM).
`CC(C)(C)OC(=O)N1CC(O)[C@@H](O)[C@H](O)[C@H]1n1cc(F)c(=O)[nH]c1=O` (single isomer, unassigned): the CC50 in series [2] came to 192 µg/mL (≈ 533 µM).
Take `Cc1cn([C@H]2[C@H](O)[C@H](O)C(O)CN2C(=O)OC(C)(C)C)c(=O)[nH]c1=O` (single isomer, unassigned): the selectivity ratio in series [1] came to 17.5. In series [2], the CC50 came out at 577 µg/mL (≈ 1620 µM). Moreover, in series [3], the IC50 was found to be 33 µg/mL (≈ 92.4 µM).
For the compound `CC(C)(C)OC(=O)N1CC(O)[C@@H](O)[C@@H](O)[C@@H]1n1cnc2c(N)ncnc21` (single isomer, unassigned), the selectivity ratio in series [1] was determined as 3.6. In addition, the CC50 in series [2] came to 693 µg/mL (≈ 1890 µM). For the same compound, the 50% inhibitory concentration (IC50) in series [3] is 281 µg/mL (≈ 767 µM).
In the case of `Nc1ccn([C@@H]2CS[C@H](CO)O2)c(=O)n1` [LAMIVUDINE], in series [1], the selectivity ratio was 222. In series [2], the CC50 amounted to 1000 µg/mL (≈ 4360 µM). For the same compound, in series [3], the IC50 was 4.51 µg/mL (≈ 19.7 µM).
With `CC(C)(C)OC(=O)N1CC(O)[C@@H](O)[C@H](O)[C@H]1n1cnc2c(N)ncnc21` (single isomer, unassigned), the CC50 in series [2] was greater than 1000 µg/mL.
As for `Cc1cn([C@@H]2[C@H](O)[C@H](O)C(O)CN2C(=O)OC(C)(C)C)c(=O)[nH]c1=O` (single isomer, unassigned), the selectivity ratio in series [1] is 4.6. Also, the CC50 in series [2] amounted to 430 µg/mL (≈ 1200 µM). Also, in series [3], the IC50 is 93 µg/mL (≈ 260 µM).
For the compound `CC(C)(C)OC(=O)N1C[C@@H](O)[C@@H](O)[C@H](O)[C@H]1n1cc(F)c(=O)[nH]c1=O`, the selectivity ratio in series [1] is 13.5. Further, the CC50 in series [2] came to 37 µg/mL (≈ 103 µM). The IC50 in series [3] is 2.74 µg/mL (≈ 7.58 µM).
Take `Cc1cn([C@@H]2[C@@H](O)[C@H](O)[C@@H](O)CN2C(=O)OC(C)(C)C)c(=O)[nH]c1=O`: the CC50 in series [2] amounted to 1000 µg/mL (≈ 2800 µM).
Same read-out and setting: as for `CC(C)(C)OC(=O)N1CC(O)[C@@H](O)[C@H](O)[C@H]1n1ccc(N)nc1=O` (single isomer, unassigned), the figure is greater than 1000 µg/mL; as for `CC(C)(C)OC(=O)N1C[C@@H](O)[C@@H](O)[C@H](O)[C@@H]1n1cnc2c(N)ncnc21`, 1000 µg/mL (≈ 2730 µM).
Consider `CC(C)(C)OC(=O)N1C[C@@H](O)[C@@H](O)[C@H](O)[C@H]1n1cnc2c(N)ncnc21`, for which the selectivity ratio in series [1] amounted to 4. Also, in series [2], the CC50 was 1000 µg/mL (≈ 2730 µM). Also, in series [3], the IC50 stood at 247 µg/mL (≈ 675 µM).
In the case of `Cc1cn([C@@H]2[C@@H](O)[C@H](O)C(O)CN2C(=O)OC(C)(C)C)c(=O)[nH]c1=O` (single isomer, unassigned), the CC50 in series [2] was greater than 1000 µg/mL.
On the same count and under the same terms, the figure for `Cc1cn([C@H]2[C@@H](O)[C@H](O)[C@@H](O)CN2C(=O)OC(C)(C)C)c(=O)[nH]c1=O` is 1000 µg/mL (≈ 2800 µM).
On the same count and under the same terms, the figure for `CC(C)(C)OC(=O)N1C[C@H](O)[C@@H](O)[C@@H](O)[C@@H]1n1cc(F)c(=O)[nH]c1=O` is 29 µg/mL (≈ 80.3 µM).
The same measure, in the same setting: the figure for `CC(C)(C)OC(=O)N1CC(O)[C@@H](O)[C@H](O)[C@H]1n1ccc(=O)[nH]c1=O` (single isomer, unassigned) is greater than 1000 µg/mL.
